E-selectin induc – induces E-selectin expression in human endothelial cells; P16581; HUVEC E-selectin immunofluorescence imaging; normalized: neutral wells 0, TNF-alpha wells 100; activation, % at 7.58 µM; 260,000 tested, 0.37% active;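 active = mean E-selectin-positive cell signal at least 10% of the positive control, reached in at least 60% of replicates, without over 20% cell loss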
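Test system: HUVEC | Signal: Immunofluorescence imaging | Read-out: Percent E-selectin-positive cells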
DENV2 CPE rescue – DENV2-induced cell death inhibition; DENV2-infected cells, cytopathic effect rescue, plate reader; CPE inhibition, % at 9.99 µM; 350,000 tested, 1.7% active; in the data active = CPE inhibition above about 20%, passing the limit was not always enough; tested in BHK-21 cells
SIRT5 block – blocks human SIRT5 desuccinylation of peptide; 330,000 tested, 1.1% active; inhibition, % at 15 µM; Purified SirT5, succinyl-peptide AMC, trypsin-coupled fluorescence; in the data active = inhibition above about 15%
Target sequence (Q9NXA8 whole entry, looked up): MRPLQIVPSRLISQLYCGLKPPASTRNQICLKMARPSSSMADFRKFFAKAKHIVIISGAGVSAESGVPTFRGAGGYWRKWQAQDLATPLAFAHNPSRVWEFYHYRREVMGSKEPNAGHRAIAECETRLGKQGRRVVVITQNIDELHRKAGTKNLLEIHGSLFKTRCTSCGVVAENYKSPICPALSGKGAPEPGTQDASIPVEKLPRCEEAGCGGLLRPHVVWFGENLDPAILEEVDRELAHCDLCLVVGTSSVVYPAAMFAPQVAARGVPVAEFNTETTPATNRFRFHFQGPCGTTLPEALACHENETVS
Large screens that a line does not name were inactive; ! = a repeat was not active. This is a sample that favours compounds with a hit; in the whole collection about 2.9% have one here.

C[C@@H]1CN([C@H](C)CO)C(=O)c2cccc(NS(=O)(=O)c3cn(C)cn3)c2O[C@@H]1CN(C)Cc1ccc(Oc2ccccc2)cc1	none
CCC(=O)N(C)C[C@H]1Oc2ncc(C#CC3(O)CCCC3)cc2C(=O)N([C@@H](C)CO)C[C@H]1C	SIRT5 block -2.7
O=C(N/N=C/c1c[nH]c2ccccc12)c1ccncc1	none
C[C@H](CO)N1C[C@H](C)[C@H](CN(C)Cc2ccc(C(F)(F)F)cc2)OCCCC[C@H](C)Oc2ccc(NS(=O)(=O)c3cccs3)cc2C1=O	none
C[C@H]1CN([C@@H](C)CO)C(=O)c2cccc(NC(=O)c3nc4ccccc4s3)c2O[C@@H]1CN(C)Cc1ccc(C(=O)O)cc1	none
Cc1onc(-c2ccccc2Cl)c1C(=O)NNC(=O)C1CCN(Cc2ccccc2)CC1	none
Cc1cc(C)n2c(NC3CCCC3)c(-c3cc4ccccc4o3)nc2n1	none (no result: SIRT5 block)
C[C@@H]1CC[C@]2(O[C@H](CCO)C[C@H](O)[C@H]2O)O1	DENV2 CPE rescue 39
CCCCN(C(=O)Nc1ccccc1)C1CCS(=O)(=O)C1 (stereo not drawn)	DENV2 CPE rescue inconclusive
Cc1ccc(C(=O)NCc2ccncc2)cc1S(=O)(=O)Nc1cccc(C)c1C	none
COc1ccc([Si](C)(C)[C@@H]2[C@@H](CCO)O[C@]3(C(=O)N(Cc4ccc(N5CCOC5=O)cc4)c4ccccc43)[C@H]2C)cc1	none (no result: E-selectin induc)
C[C@@H](NC(=O)C[C@@H]1CC[C@H]2[C@@H](COC[C@H](O)CN2C(=O)Nc2cc(Cl)cc(Cl)c2)O1)c1ccccc1	DENV2 CPE rescue 40
Cc1ccc([C@H]2C[C@@H](n3cc(-c4ccc(F)cc4)nn3)[C@H](O)CN2C(=O)c2cccs2)cc1	DENV2 CPE rescue 32
CNC(=O)C[C@H]1CC[C@@H]2[C@@H](COc3ccc(NC(=O)c4ccccc4Cl)cc3C(=O)N2C)O1	DENV2 CPE rescue 30.7
O=C(c1ccc(F)cc1)N1CC(=O)N2[C@@H](CO)[C@H](c3ccc(C#CCC4CCCC4)cc3)[C@@H]2C1	SIRT5 block 15.6
Cn1nc(C(=O)OCC(=O)c2ccccc2)c2ccccc2c1=O	none (no result: E-selectin induc)
COc1ccc2c3c([nH]c2c1)[C@@H](CO)N(Cc1cccnc1)CC31CCN(C(=O)c2cccnc2)CC1	none
COc1cnn(-c2ccc(Br)cc2)c(=O)c1SCc1ccccc1	SIRT5 block 28.3 (no result: E-selectin induc)
COc1ccc(/C=C/C(=O)NC(=S)N2CCN(C)CC2)cc1	none (no result: E-selectin induc)
CC(C)NC(=O)N1[C@@H](CO)[C@@H](c2ccccc2)C12CN(Cc1ccccc1)C2	DENV2 CPE rescue 27.8
COc1cccc(NC(=O)CCN2C(=O)C3CC=CCC3C2=O)c1 (stereo not drawn)	DENV2 CPE rescue 29
C[C@H](CO)N1C[C@H](C)[C@@H](CN(C)Cc2ccc(Cl)c(Cl)c2)Oc2ccc(NS(=O)(=O)c3ccccc3)cc2CC1=O	SIRT5 block 28
COC(=O)c1ccc(NC(=O)C2CC3CCC2C3)cc1 (stereo not drawn)	DENV2 CPE rescue 47.5
Cc1ccc(NC(=O)NC2CCN(S(=O)(=O)c3ccc(F)cc3)CC2)cc1	none (no result: E-selectin induc)
Cc1ccc(NC(=O)[C@H](NC(=O)[C@@H]2Cc3ccccc3CN2)c2ccccc2)cc1C	none (no result: E-selectin induc)
C[C@@H]1CN([C@H](C)CO)C(=O)c2cc(N(C)C)ccc2O[C@@H]1CN(C)Cc1ccc(C(F)(F)F)cc1	none
C[C@@H]1CN([C@@H](C)CO)C(=O)c2cc(NC(=O)c3ccncc3)ccc2O[C@@H](C)CCCCO[C@@H]1CN(C)C(=O)Nc1ccc(C(F)(F)F)cc1	DENV2 CPE rescue 54.7
COc1ccc(C(=O)OCc2c(-c3cccc(OC)c3)ncc3ccccc23)cc1	DENV2 CPE rescue 22 (no result: SIRT5 block)
Cc1ccc(CNC(=O)Nc2ccccc2)n1C	none
C[C@@H]1CN([C@@H](C)CO)C(=O)CCCn2nncc2CO[C@H]1CN(C)S(=O)(=O)c1ccc2c(c1)OCCCO2	SIRT5 block 20.5!
COc1cc(CN2CCN(C(c3ccccc3)c3ccccc3)CC2)cc(OC)c1OC	none
COc1ccc([Si](C)(C)[C@@H]2[C@@H](CCO)O[C@]3(C(=O)N(Cc4ccc(NC(C)=O)cc4)c4ccccc43)[C@H]2C)cc1	DENV2 CPE rescue 20 (no result: E-selectin induc)
C[C@@H]1CN([C@H](C)CO)S(=O)(=O)c2ccc(C3=CCCCC3)cc2O[C@H]1CN(C)C(=O)Nc1ccc2c(c1)OCO2	SIRT5 block 20
CS(=O)(=O)c1ccccc1C(=O)N(CCc1ccccc1)Cc1ccccc1	none
Oc1ccc(-c2csc(Nc3cccc4ccccc34)n2)cc1O	none
O=C(C1CC1)N1CC[C@H]2[C@H](CO)Nc3ccc(Br)cc3[C@H]21	DENV2 CPE rescue 27
CN(C(=O)CCc1nnc(CCCCc2ccccc2)o1)C1CCOCC1	none (no result: E-selectin induc)
CCN(CC)CCSc1nc(O)c(Cc2ccccc2)c(=O)n1-c1ccccc1	none (no result: E-selectin induc, SIRT5 block)
COc1ccc(S(=O)(=O)Nc2ccc3c(c2)C(=O)N([C@H](C)CO)C[C@H](C)[C@H](CN(C)C(=O)CCCN(C)C)OCCCC[C@H](C)O3)cc1	DENV2 CPE rescue 22
O=C(c1cc2c(c(-c3cccc(-c4ccc(F)cc4)c3)n1)[C@@H](CCO)N(C(=O)c1ccc3c(c1)OCO3)C2)N1CCOCC1	none
N#Cc1ccc(-c2ccc([C@H]3[C@H]4CN(S(=O)(=O)c5ccccc5)CCCCN4[C@H]3CO)cc2)cc1	none
Cc1cccc(-c2ccc([C@H]3[C@H]4CN(C(=O)NC(C)C)CCCCN4[C@H]3CO)cc2)c1	none
C[C@H](CO)N1C[C@H](C)[C@H](CN(C)C(=O)CN(C)C)Oc2ncc(C3=CCCC3)cc2C1=O	none
O=C(Nc1ccc2c(c1)[nH]c(=O)c1ccccc12)C(F)(F)F	none
C[C@H]1CN([C@@H](C)CO)C(=O)Cc2cc(NC(=O)CCN3CCOCC3)ccc2O[C@H]1CN(C)C(=O)Nc1ccccc1	none
O=C(CN1CCCc2ccccc21)Nc1ccccc1[N+](=O)[O-]	none
CC(=O)Oc1ccc(/C=C2/C(=O)N(c3ccccc3)N=C2C)cc1	none
COc1ccccc1NC(=O)/C=C/c1ccc2c(c1)OCO2	none
CCn1c(SCC(=O)Nc2ccc(Cl)cc2)nnc1C1CC1	none (no result: SIRT5 block)
C=CCc1cc(Cl)ccc1OCCN1CC(C)OC(C)C1 (stereo not drawn)	none (no result: E-selectin induc)
CCOc1ccc2nc(SCC(=O)Nc3cc(C)on3)c(C)cc2c1	SIRT5 block 80.9 (no result: E-selectin induc)
COc1ccc2c3c([nH]c2c1)[C@H](CO)N(C(=O)Nc1ccc(F)cc1)CC31CN(CC2CC2)C1	DENV2 CPE rescue 29.2 (no result: SIRT5 block)
O=C(c1ccc(N2CCN(C(=O)c3ccccc3)CC2)cc1)c1cccc(F)c1	DENV2 CPE rescue 65.2 (no result: E-selectin induc)
Cc1ccc(S(=O)(=O)/N=C2/NC(=O)/C(=C\c3ccccc3)S2)cc1	none (no result: E-selectin induc)
C[C@H]1CN([C@@H](C)CO)C(=O)Cc2cc(NC(=O)Nc3ccc4c(c3)OCO4)ccc2O[C@@H]1CN(C)S(C)(=O)=O	DENV2 CPE rescue 26.1 (no result: SIRT5 block)
Cc1ccc(CNC(=O)C2CCCN(c3nc(C)cc(C)n3)C2)cc1 (stereo not drawn)	none
O=C(COC(=O)Cc1ccsc1)Nc1ccc(F)cc1Cl	none (no result: E-selectin induc)
C[C@@H]1CN(Cc2nnnn2CC(=O)NCCCn2cccn2)C[C@H](C)O1	E-selectin induc inconclusive
COc1ccc(CN(C)C[C@H]2Oc3ccc(NC(=O)Nc4ccc(C(F)(F)F)cc4)cc3C(=O)N([C@@H](C)CO)C[C@@H]2C)cc1	none
CCOC(=O)Nc1cc(C(=O)OC)ccc1C	none (no result: E-selectin induc, DENV2 CPE rescue)

Bioassay records from PubChem BioAssay.
